The values that follow come from ChEMBL document CHEMBL2417380, “Synthesis, pharmacological assessment, and molecular modeling of 6-chloro-pyridonepezils: new dual AChE inhibitors as potential drugs for the treatment of Alzheimer's disease” (Eur J Med Chem, 2013).

SMILES strings stand for the structures.

Usually IC50 stands for the concentration at which inhibition is half-maximal. Low readings indicate greater potency, high ones weaker potency.

In data set [1] the target is T1, Cholinesterase (Homo sapiens, UniProt P06276). The data set is described as follows: Inhibition of human plasma BuChE using butyrylthiocholine as substrate by Ellman's method. The essentials: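 Ellman spectrophotometric assay with BuChE from human serum in 100 mM phosphate buffer, pH 8.0, at 30 °C. Butyrylthiocholine (0.4 mM) was the substrate and DTNB 0.2 mM. Absorbance change at 412 nm gave IC50 as the concentration giving 50% inhibition. Values are mean ± s.e.m. of at least three experiments run in quadruplicate.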
For orientation: DTNB colorimetry detects thiols as they appear.

Data set [2] in a line: Permeability of the compound at 1 mg/ml after 4 hrs by PAMPA. The following applies: read-out: permeability. Format: ADME. In outline:
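PAMPA-BBB: donor filter impregnated with porcine brain lipid in dodecane (20 mg/mL). Compound dissolved in PBS (pH 7.4)/ethanol (7:3) and filtered before loading into the donor wells. The acceptor wells held PBS/ethanol (7:3). Incubated undisturbed 4 h at 25 °C. Acceptor concentration measured by UV at five wavelengths, in four wells, over at least three independent runs; mean (SD).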
On the technique in general: PAMPA measures passive passage across an artificial lipid membrane.

Data set [3] deals with Acetylcholinesterase (Homo sapiens, UniProt P22303). The data set can be described thus: Inhibition of purified human erythrocyte AChE using […] as substrate by Ellman's method.
For data set [4], the species on record is Homo sapiens. The data set is described as follows: Selectivity index, ratio of IC50 for human plasma BuChE to IC50 for purified human erythrocyte AChE. The essentials: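 Index computed as hBuChE IC50 divided by hAChE IC50. Both IC50s come from the Ellman assay in 100 mM phosphate buffer, pH 8.0, at 30 °C, read at 412 nm with DTNB 0.2 mM. AChE was purified from human erythrocytes with acetylthiocholine substrate; BuChE came from human serum with butyrylthiocholine substrate, each substrate at 0.4 mM.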

The target in data set [5] is T1, Cholinesterase. The data set is described as follows: Ratio of donepezil IC50 to compound IC50 for human plasma BuChE.

Acetylcholinesterase, sequence (P22303 whole entry): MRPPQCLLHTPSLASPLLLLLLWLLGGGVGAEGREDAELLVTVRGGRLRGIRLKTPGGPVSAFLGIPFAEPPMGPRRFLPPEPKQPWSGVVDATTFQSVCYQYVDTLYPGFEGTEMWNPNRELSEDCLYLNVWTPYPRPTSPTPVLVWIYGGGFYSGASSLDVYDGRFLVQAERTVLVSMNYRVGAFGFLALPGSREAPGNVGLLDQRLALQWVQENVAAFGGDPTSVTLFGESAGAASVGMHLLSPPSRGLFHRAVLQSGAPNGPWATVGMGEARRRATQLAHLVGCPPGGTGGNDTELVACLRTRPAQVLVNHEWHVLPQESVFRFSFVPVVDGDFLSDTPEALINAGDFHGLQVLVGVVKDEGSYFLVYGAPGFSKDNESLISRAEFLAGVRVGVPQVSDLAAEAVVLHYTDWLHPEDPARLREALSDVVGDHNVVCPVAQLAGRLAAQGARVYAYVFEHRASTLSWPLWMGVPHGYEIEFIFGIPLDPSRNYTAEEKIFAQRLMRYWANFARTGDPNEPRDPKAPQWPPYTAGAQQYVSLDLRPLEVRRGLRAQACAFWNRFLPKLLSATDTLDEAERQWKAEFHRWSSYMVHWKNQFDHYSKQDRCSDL
T1 sequence (P06276 whole entry): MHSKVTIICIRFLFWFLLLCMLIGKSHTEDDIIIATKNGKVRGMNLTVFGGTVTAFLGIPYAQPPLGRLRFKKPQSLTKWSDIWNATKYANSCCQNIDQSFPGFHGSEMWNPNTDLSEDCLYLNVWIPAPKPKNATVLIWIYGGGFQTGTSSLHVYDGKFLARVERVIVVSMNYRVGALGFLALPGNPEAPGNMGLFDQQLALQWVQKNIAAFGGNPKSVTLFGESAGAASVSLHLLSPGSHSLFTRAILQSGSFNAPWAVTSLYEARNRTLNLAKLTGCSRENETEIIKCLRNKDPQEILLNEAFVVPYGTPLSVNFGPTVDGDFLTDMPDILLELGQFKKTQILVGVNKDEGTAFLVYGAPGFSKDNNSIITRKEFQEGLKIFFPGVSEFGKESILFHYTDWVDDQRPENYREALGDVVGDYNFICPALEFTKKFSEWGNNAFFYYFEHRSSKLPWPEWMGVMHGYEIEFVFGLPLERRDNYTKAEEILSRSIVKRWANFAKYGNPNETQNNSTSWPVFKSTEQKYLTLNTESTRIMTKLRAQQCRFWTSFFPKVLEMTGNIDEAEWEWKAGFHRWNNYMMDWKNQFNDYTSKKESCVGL

`N#Cc1c(Cl)nc(NCCCCC2CCN(Cc3ccccc3)CC2)c(C#N)c1-c1ccccc1`: the figures for the IC50 in data set [1] and in data set [3] were 5.62 µM and 0.031 µM, respectively. In data set [2], the Papp at 4 h, 1 mg/ml came out at 10.3 ×10⁻⁶ cm/s. The Ratio IC50 in data set [4] was 181.

Consider `N#Cc1c(Cl)nc(NCCCC2CCN(Cc3ccccc3)CC2)c(C#N)c1-c1ccccc1`, for which the IC50 in data set [1] stood at 9.41 µM; in data set [3], 3.86 µM. For the same compound, the Papp at 4 h, 1 mg/ml in data set [2] amounted to 10.1 ×10⁻⁶ cm/s. Also, in data set [4], the Ratio IC50 was determined as 2.43.

With `N#Cc1c(NCCC2CCN(Cc3ccccc3)CC2)nc(NCCC2CCN(Cc3ccccc3)CC2)c(C#N)c1-c1ccccc1`, the 50% inhibitory concentration (IC50) was greater than 10 µM in data set [1] and 9.77 µM in data set [3].

With `N#Cc1cc(C#N)c(NC2CCN(Cc3ccccc3)CC2)nc1NC1CCN(Cc2ccccc2)CC1`, the half-maximal inhibitory concentration (IC50) was greater than 10 µM in data set [1] and 7.3 µM in data set [3]. Also, the Papp at 4 h, 1 mg/ml in data set [2] came out at 5 ×10⁻⁶ cm/s.

As for `N#Cc1cc(C#N)c(NCCC2CCN(Cc3ccccc3)CC2)nc1Cl`, the IC50 amounted to 0.47 µM in data set [1] and 0.31 µM in data set [3]. Further, the Papp at 4 h, 1 mg/ml in data set [2] worked out at 8.52 ×10⁻⁶ cm/s. For the same compound, the Ratio IC50 was 5 in data set [5] and 1.52 in data set [4].

Take `N#Cc1cc(C#N)c(NCCCC2CCN(Cc3ccccc3)CC2)nc1Cl`: the results for the IC50 in data set [1] and in data set [3] were 8.39 µM and 0.054 µM, respectively. Further, the Papp at 4 h, 1 mg/ml in data set [2] was determined as 5.98 ×10⁻⁶ cm/s. Also, in data set [4], the Ratio IC50 turned out to be 155.

In the case of `N#Cc1cc(C#N)c(NCCCCC2CCN(Cc3ccccc3)CC2)nc1Cl`, the 50% inhibitory concentration (IC50) came to 8.13 µM in data set [1] and 0.013 µM in data set [3]. Moreover, the Papp at 4 h, 1 mg/ml in data set [2] came to 6.99 ×10⁻⁶ cm/s. The Ratio IC50 in data set [4] came to 625.

As for `N#Cc1c(Cl)nc(NC2CCN(Cc3ccccc3)CC2)c(C#N)c1-c1ccccc1`, the IC50 in data set [1] was greater than 10 µM; in data set [3], 9.43 µM.

On to `N#Cc1cc(C#N)c(NC2CCN(Cc3ccccc3)CC2)nc1Cl`, for which the IC50 in data set [1] was greater than 10 µM; in data set [3], 5.35 µM. Further, the Papp at 4 h, 1 mg/ml in data set [2] is 7.39 ×10⁻⁶ cm/s.

With `N#Cc1c(Cl)nc(NCCC2CCN(Cc3ccccc3)CC2)c(C#N)c1-c1ccccc1`, the IC50 in data set [1] was greater than 10 µM; in data set [3] it was 4.4 µM.
